Test results reported in paper PMC10448436 (Journal of medicinal chemistry, 2022).
One block for each molecule: values may come before it.

Assays:
TARP γ−8 [1] = target: T1, TARP γ−8 (Rattus norvegicus, UniProt Q8VHW5); assay: In vitro autoradiography on rat brain sections; type: binding
T1 sequence (Q8VHW5 1-421): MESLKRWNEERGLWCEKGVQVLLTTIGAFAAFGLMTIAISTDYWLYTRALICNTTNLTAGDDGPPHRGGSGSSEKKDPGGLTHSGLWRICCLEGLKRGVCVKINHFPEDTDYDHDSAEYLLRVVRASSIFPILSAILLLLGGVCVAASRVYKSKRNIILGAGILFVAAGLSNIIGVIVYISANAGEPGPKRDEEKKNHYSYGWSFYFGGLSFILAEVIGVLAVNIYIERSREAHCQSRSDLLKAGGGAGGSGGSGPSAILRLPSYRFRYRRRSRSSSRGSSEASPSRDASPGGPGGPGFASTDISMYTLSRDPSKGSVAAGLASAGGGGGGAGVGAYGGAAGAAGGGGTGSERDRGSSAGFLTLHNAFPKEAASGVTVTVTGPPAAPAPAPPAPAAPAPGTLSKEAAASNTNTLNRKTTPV
Procedure, shortened: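 Frozen rat brain sections (stored −80 °C) were pre-incubated in 50 mM Tris-HCl for 20 min at ambient temperature, then incubated with the 11C-labelled test compound. For blocking, unlabelled inhibitor (1 μM) was added to the incubation solution beforehand. Sections were washed three times in ice-cold buffer, dipped 10 s in cold water, cold-air dried and exposed to imaging plates. ROI radioactivity was read as PSL/mm2.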

[2] = In vitro stability of the formulated radioligand; type: physicochemical
Procedure, shortened: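 After HPLC purification, the radiotracer fraction was collected into Tween 80 and ethanol, evaporated and redissolved in 5 mL sterile normal saline. It was then passed through a 0.22 μm filter. The formulated solution was checked for radiolysis up to 90 min.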

TARP γ−8 [3] = target: T1, TARP γ−8; assay: PET imaging in rat brain; type: in vivo, Sprague-Dawley rats
Procedure, shortened: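 Male Sprague-Dawley rats (210−230 g) were kept under 1–2% isoflurane. The 11C-labelled test compound was injected via tail-vein catheter (38.5 ± 2.8 MBq, 0.3 ± 0.2 nmol), followed by a dynamic 3D PET scan for 60 min, co-registered to an MR template. Decay-corrected data were expressed as SUV, and BPND maps were derived by SRTM. Mean ± SD, n = 3.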

Shake-flask logD7.4 = type: physicochemical; conditions: pH 7.4
[4] = target: DOR (delta opioid receptor) (Homo sapiens, UniProt P41143); assay: Off-target counter screen at 10 μM; type: binding; conditions: read-out: target inhibition, DOR
5-HT1A, Alpha2C and DOR = assay: Follow-up binding assays, selectivity towards TARP γ−8; conditions: follow-up 5-HT1A
Alpha2C = target: T2, Alpha2C (Homo sapiens, UniProt P18825); assay: Off-target counter screen at 10 μM; type: binding; conditions: read-out: target inhibition, Alpha2C
T2 sequence (P18825 1-462): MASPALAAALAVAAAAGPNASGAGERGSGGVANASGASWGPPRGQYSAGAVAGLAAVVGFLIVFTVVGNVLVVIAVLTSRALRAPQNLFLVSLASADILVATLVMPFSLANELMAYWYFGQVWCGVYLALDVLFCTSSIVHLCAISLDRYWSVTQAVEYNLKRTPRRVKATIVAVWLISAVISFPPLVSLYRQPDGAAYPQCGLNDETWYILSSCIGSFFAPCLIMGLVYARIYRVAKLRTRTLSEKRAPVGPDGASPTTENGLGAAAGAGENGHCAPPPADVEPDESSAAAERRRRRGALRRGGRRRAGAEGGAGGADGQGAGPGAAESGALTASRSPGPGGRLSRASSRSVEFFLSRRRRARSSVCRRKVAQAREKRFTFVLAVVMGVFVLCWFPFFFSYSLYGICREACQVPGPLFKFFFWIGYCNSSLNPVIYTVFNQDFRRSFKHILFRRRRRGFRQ

5-HT1A = target: T3, 5-HT1A (Homo sapiens, UniProt P08908); assay: Off-target counter screen at 10 μM; type: binding; conditions: read-out: target inhibition, 5-HT1A
T3 sequence (P08908 1-422): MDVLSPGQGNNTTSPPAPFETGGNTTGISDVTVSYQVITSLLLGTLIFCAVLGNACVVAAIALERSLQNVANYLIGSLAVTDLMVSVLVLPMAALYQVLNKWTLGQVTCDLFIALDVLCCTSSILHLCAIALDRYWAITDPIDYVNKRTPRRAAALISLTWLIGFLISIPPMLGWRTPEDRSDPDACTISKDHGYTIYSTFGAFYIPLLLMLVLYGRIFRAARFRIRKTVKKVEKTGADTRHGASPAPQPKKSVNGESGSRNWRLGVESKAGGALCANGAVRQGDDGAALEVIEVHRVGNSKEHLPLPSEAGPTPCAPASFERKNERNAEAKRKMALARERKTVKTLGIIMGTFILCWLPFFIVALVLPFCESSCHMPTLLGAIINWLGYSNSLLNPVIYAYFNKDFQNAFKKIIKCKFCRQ

[5] = test system: ionotropic glutamate receptors (iGluR); assay: Off-target counter screen at 10 μM; type: binding
[6] = tracer [11C]8, blocking with 8 (1 μM)
[7] = tracer [11C]15, pretreatment with JNJ-55511118 (1 mg/kg), rat

Sequence of DOR (delta opioid receptor) (P41143 whole entry): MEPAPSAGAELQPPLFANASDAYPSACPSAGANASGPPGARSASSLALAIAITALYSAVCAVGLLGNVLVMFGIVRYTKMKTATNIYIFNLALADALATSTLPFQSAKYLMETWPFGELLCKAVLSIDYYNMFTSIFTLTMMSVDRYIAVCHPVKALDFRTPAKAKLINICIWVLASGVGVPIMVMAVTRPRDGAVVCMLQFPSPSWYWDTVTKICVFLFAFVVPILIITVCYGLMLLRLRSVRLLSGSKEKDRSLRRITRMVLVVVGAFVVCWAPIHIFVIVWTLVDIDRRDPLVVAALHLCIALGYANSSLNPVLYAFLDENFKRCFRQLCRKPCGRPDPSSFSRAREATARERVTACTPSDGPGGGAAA

change of bound radioactivity in cerebellum (reference region) (TARP γ−8 [1]; [6]): no notable change
reduction of bound radioactivity in hippocampus (TARP γ−8 [1]; [6]): 83%
radiolysis in the formulated solution ([2]; up to 90 min): no radiolysis was observed
in vitro stability ([2]; up to 90 min after formulation): > 95%
maximum SUV in the brain (TARP γ−8 [3]; at 2.5 min, baseline, rat): 0.4
SMILES: [11CH3]c1ccc2nc(C3CCC3)n(-c3ccc4[nH]c(=O)sc4c3)c2n1 [[^11C]8, 6-(2-cyclobutyl-5-[^11C]methyl-3H-imidazo[4,5-b]pyridin-3-yl)benzo[d]thiazol-2(3H)-one]
blood brain barrier penetration (TARP γ−8 [3]; rat PET, baseline): failed to penetrate the blood brain barrier

logD (Shake-flask logD7.4): 2.3 ± 0.06
SMILES: Cc1ccc2nc(C3CCC3)n(-c3ccc4[nH]c(=O)sc4c3)c2n1 [Compound 8, 6-(2-Cyclobutyl-5-methyl-3H-imidazo[4,5-b]pyridin-3-yl)benzo[d]thiazol-2(3H)-one]

reduction of uptake in hippocampus (TARP γ−8 [1]; tracer [11C]15, blocking with JNJ-55511118 (1 μM)): 77%
reduction of BPND values (TARP γ−8 [3]; [7]): 66–81%
reduction of radioactivity uptake in hippocampus based on AUC (TARP γ−8 [3]; [7]): 35–47%
SMILES: O=c1[nH]c2ccc(-c3c(Cl)cccc3OC(F)(F)F)cc2[nH]1 [JNJ-55511118, reference compound]

inhibition at 10 µM [4]: > 50%
selectivity towards TARP γ−8 among any other tested CNS targets (5-HT1A, Alpha2C and DOR): greater than 750 fold
inhibition at 10 µM (Alpha2C): > 50%
inhibition at 10 µM (5-HT1A): > 50%
interaction with related iGlu receptor family [5]: no substantial interaction
logD (Shake-flask logD7.4): 2.5 ± 0.01
SMILES: Cc1ccc2nc(C3CCC3)n(-c3ccc4[nH]ncc4c3)c2n1 [Compound 15, 2-Cyclobutyl-3-(1H-indazol-5-yl)-5-methyl-3H-imidazo[4,5-b]pyridine]
